Source: publication PMC4220649 (Blood Cancer Journal, 2014)
Read-outs that look alike come from different tables or passages of the source.

System: patients with relapsed/refractory lymphoma
Format: in vivo, human
Settings: for Drug-related grade ⩾3 AE: Renal failure: includes renal failure acute; for Drug-related AE: PN NEC: peripheral neuropathy, high-level term
How it was run: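 Open-label phase 1 in patients with relapsed/refractory lymphoma after ⩾2 prior therapies. Dosing started at one patient per level with doubling from 0.125 to 1.0 mg/m2, then followed a 3+3 schema up to 3.11 mg/m2. DLTs were assessed in cycle 1, and AEs were graded by NCI-CTCAE v3.0.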

## CC(C)C[C@H](NC(=O)CNC(=O)c1cc(Cl)ccc1Cl)B(O)O [ixazomib]
Dose 1.76 mg/m^2 (n=7)
  Drug-related AE: Paresthesia: 0 n
  Drug-related AE: Peripheral edema: 1 n
  Drug-related AE: Pyrexia: 3 n
  Drug-related AE: Thrombocytopenia: 2 n
  Drug-related AE: Vomiting: 4 n
  Drug-related grade ⩾3 AE: Any grade ⩾3 AE: 3 n
  Drug-related grade ⩾3 AE: Dehydration: 0 n
  Drug-related grade ⩾3 AE: Diarrhea: 0 n
  Drug-related grade ⩾3 AE: Lymphopenia: 0 n
  Drug-related grade ⩾3 AE: Neutropenia: 1 n
  Drug-related grade ⩾3 AE: Thrombocytopenia: 1 n
  Drug-related grade ⩾3 AE: Renal failure: 0 n
  Drug-related AE: PN NEC: 2 n
Dose 2.34 mg/m^2 (n=10)
  Drug-related AE: Abdominal pain: 2 n
  Drug-related AE: Any AE: 10 n
  Drug-related AE: Arthralgia: 1 n
  Drug-related AE: Chills: 1 n
  Drug-related AE: Constipation: 0 n
  Drug-related AE: Cough: 1 n
  Drug-related AE: Decreased appetite: 0 n
  Drug-related AE: Decreased platelet count: 0 n
  Drug-related AE: Diarrhea: 2 n
  Drug-related AE: Dysgeusia: 1 n
  Drug-related AE: Fatigue: 2 n
  Drug-related AE: Headache: 1 n
  Drug-related AE: Hypokalemia: 0 n
  Drug-related AE: Lymphopenia: 2 n
  Drug-related AE: Nausea: 1 n
  Drug-related AE: Neutropenia: 3 n
  Drug-related AE: Oral herpes: 1 n
  Drug-related AE: Pain in extremity: 2 n
  Drug-related AE: Paresthesia: 1 n
  Drug-related AE: Peripheral edema: 2 n
  Drug-related AE: Pyrexia: 2 n
  Drug-related AE: Thrombocytopenia: 2 n
  Drug-related AE: Vomiting: 1 n
  Drug-related grade ⩾3 AE: Any grade ⩾3 AE: 4 n
  Drug-related grade ⩾3 AE: Dehydration: 0 n
  Drug-related grade ⩾3 AE: Diarrhea: 0 n
  Drug-related grade ⩾3 AE: Lymphopenia: 1 n
  Drug-related grade ⩾3 AE: Neutropenia: 3 n
  Drug-related grade ⩾3 AE: Thrombocytopenia: 1 n
  Drug-related grade ⩾3 AE: Renal failure: 0 n
  Drug-related AE: PN NEC: 0 n
Dose 3.11 mg/m^2 (n=5)
  Drug-related AE: Abdominal pain: 2 n
  Drug-related AE: Any AE: 5 n
  Drug-related AE: Arthralgia: 2 n
  Drug-related AE: Chills: 1 n
  Drug-related AE: Constipation: 3 n
  Drug-related AE: Cough: 1 n
  Drug-related AE: Decreased appetite: 3 n
  Drug-related AE: Decreased platelet count: 2 n
  Drug-related AE: Diarrhea: 4 n
  Drug-related AE: Dysgeusia: 0 n
  Drug-related AE: Fatigue: 2 n
  Drug-related AE: Headache: 1 n
  Drug-related AE: Hypokalemia: 2 n
  Drug-related AE: Lymphopenia: 1 n
  Drug-related AE: Nausea: 2 n
  Drug-related AE: Neutropenia: 1 n
  Drug-related AE: Oral herpes: 1 n
  Drug-related AE: Pain in extremity: 1 n
  Drug-related AE: Paresthesia: 0 n
  Drug-related AE: Peripheral edema: 1 n
  Drug-related AE: Pyrexia: 0 n
  Drug-related AE: Thrombocytopenia: 1 n
  Drug-related AE: Vomiting: 3 n
  Drug-related grade ⩾3 AE: Any grade ⩾3 AE: 3 n
  Drug-related grade ⩾3 AE: Dehydration: 2 n
  Drug-related grade ⩾3 AE: Diarrhea: 3 n
  Drug-related grade ⩾3 AE: Lymphopenia: 1 n
  Drug-related grade ⩾3 AE: Neutropenia: 1 n
  Drug-related grade ⩾3 AE: Thrombocytopenia: 1 n
  Drug-related grade ⩾3 AE: Renal failure: 2 n
  Drug-related AE: PN NEC: 1 n
Dose 0.125–1.0 mg/m^2 (n=4)
  Drug-related AE: Abdominal pain: 0 n
  Drug-related AE: Any AE: 4 n
  Drug-related AE: Arthralgia: 0 n
  Drug-related AE: Chills: 0 n
  Drug-related AE: Constipation: 0 n
  Drug-related AE: Cough: 0 n
  Drug-related AE: Decreased appetite: 1 n
  Drug-related AE: Decreased platelet count: 0 n
  Drug-related AE: Diarrhea: 1 n
  Drug-related AE: Dysgeusia: 0 n
  Drug-related AE: Fatigue: 3 n
  Drug-related AE: Headache: 2 n
  Drug-related AE: Hypokalemia: 1 n
  Drug-related AE: Lymphopenia: 0 n
  Drug-related AE: Nausea: 1 n
  Drug-related AE: Neutropenia: 0 n
  Drug-related AE: Oral herpes: 0 n
  Drug-related AE: Pain in extremity: 0 n
  Drug-related AE: Paresthesia: 1 n
  Drug-related AE: Peripheral edema: 0 n
  Drug-related AE: Pyrexia: 0 n
  Drug-related AE: Thrombocytopenia: 1 n
  Drug-related AE: Vomiting: 0 n
  Drug-related grade ⩾3 AE: Any grade ⩾3 AE: 1 n
  Drug-related grade ⩾3 AE: Dehydration: 0 n
  Drug-related grade ⩾3 AE: Diarrhea: 0 n
  Drug-related grade ⩾3 AE: Lymphopenia: 0 n
  Drug-related grade ⩾3 AE: Neutropenia: 0 n
  Drug-related grade ⩾3 AE: Thrombocytopenia: 0 n
  Drug-related grade ⩾3 AE: Renal failure: 0 n
  Drug-related AE: PN NEC: 1 n
Grade 1 or 2, all doses, n=30
  Drug-related peripheral neuropathy (PN), patients: 13%
All doses, Total (n=30)
  Drug-related grade ⩾3 AE: Renal failure: 2 (7) n (%)
  Drug-related AE: PN NEC: 4 (13) n (%)
Dose 1.4 mg/m^2 (n=4)
  Drug-related grade ⩾3 AE: Renal failure: 0 n
  Drug-related AE: PN NEC: 0 n
